Measured values of several laboratories.
pEC50: −log10 of the molar value.
Read-out: cell growth or viability

CC(=NNC(=O)c1ccccc1)c1ccc(Nc2nnc(-c3ccc(Cl)cc3)c3ccccc23)cc1
cell death (MCF7; MTT; 10 µM): 94.1%

CC(=O)Nc1ccc(/C(C)=N/N=c2\sc(C(C)=O)nn2-c2ccc(C)cc2)cc1
viability (MCF7; MTT; 10 µM): 5.39%

CC(=NNC(=O)c1ccccc1Cl)c1ccc(Nc2nnc(-c3ccc(Cl)cc3)c3ccccc23)cc1
viability (MCF7; MTT; 0.312 µM, 24 h): 99.9%

COc1ccc(CNC[C@](O)(COCc2ccc(F)cc2)[C@@H]2CC[C@@H](C)C[C@H]2OCc2ccc(F)cc2)cc1
inhibition (MCF7; MTT; 10 µM, 72 h): 97.7%

CC(=NNC(=O)c1ccccc1Br)c1ccc(Nc2nnc(-c3ccc(Cl)cc3)c3ccccc23)cc1
cell death (MCF7; MTT; 5 µM): 93.8%

CCOC(=O)c1nn(-c2cccc(Cl)c2)/c(=N/N=C(\C)c2ccc(NC(=O)c3ccc(Cl)cc3)cc2)s1
viability (MCF7; MTT; 2.5 µM): 3.54%

C=CC(=O)NC1CCN(c2ncc3ncnc(Nc4ccc(Oc5ccc6c(c5)ncn6C)c(C)c4)c3n2)CC1
pEC50 (SW-620): 7.08

C[C@@H]1CC[C@@H]([C@](C)(O)Cn2cnc3ccccc32)[C@H](OCc2ccccc2)C1
inhibition (MCF7; MTT; 10 µM, 72 h): 51%

CC(=O)c1nn(-c2ccccc2Cl)/c(=N/N=C(\C)c2ccc(NC(=O)c3ccccc3)cc2)s1
viability (MCF7; MTT; 0.156 µM): 9.62%

CC(=NNC(=O)c1ccc(N)cc1)c1ccc(Nc2nnc(-c3ccc(Cl)cc3)c3ccccc23)cc1
cell death (MCF7; MTT; 2.5 µM): 94.6%

Cc1c(C(=O)O)ccc2c3n(nc12)[C@@H]1[C@H](C3)N(CC2CC2)[C@@]2(C(=O)Nc3cc(Cl)ccc32)[C@H]1c1cccc(Cl)c1F
GI50 (SJSA-1; resazurin): 7 nM

C=C(COCc1ccc(OC)cc1)[C@@H]1CC[C@@H](C)C[C@H]1OCc1ccc(OC)cc1
inhibition (MCF7; MTT; 30 µM, 72 h): 24%

CCOC(=O)c1nn(-c2cccc(Cl)c2)/c(=N/N=C(\C)c2ccc(NC(=O)c3ccccc3)cc2)s1
viability (MCF7; MTT; 0.625 µM): 2.63%

C[C@@H]1CC[C@@H]([C@](C)(O)Cn2ccnc2)[C@H](OCc2ccccc2)C1
inhibition (MCF7; MTT; 30 µM, 72 h): 34.6%

CC(=NNC(N)=S)c1ccc(Nc2nnc(-c3ccc(Cl)cc3)c3ccccc23)cc1
cell death (MCF7; MTT; 78 nM): 9.65%

COc1ccc(CNC[C@@](C)(O)[C@@H]2CC[C@@H](C)C[C@H]2OCc2ccccc2)cc1
inhibition (MCF7; MTT; 10 µM, 72 h): 92.4%

O=C(Nc1ccccc1)Nc1ccc(Oc2nnc(-c3ccc(Cl)cc3)c3ccccc23)cc1
cell death (MCF7; MTT; 2.5 µM): 96.7%

C[C@@H]1CC[C@@H]([C@@](O)(CNCc2ccccc2)COCc2ccccc2)[C@H](OCc2ccccc2)C1
inhibition (MCF7; MTT; 30 µM, 72 h): 96.4%

CC(=O)c1nn(-c2ccc(C)cc2)/c(=N/N=C(\C)c2ccc(NC(=O)c3ccccc3)cc2)s1
viability (MCF7; MTT; 0.625 µM): 4.79%
